Screens (PubChem BioAssay)
bIAP inhibitor = blocks bovine intestinal alkaline phosphatase activity; purified bovine IAP, CDP-star luminescence, 30 min; inhibition, % at 20 µM; 190,000 tested, under 10 active;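 active = over 50% inhibition of intestinal alkaline phosphatase at 20 µM in the single-dose screen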
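System: Purified bovine intestinal alkaline phosphatase (IAP) enzyme | Input: IAP diluted 1/65,000,000 in the well | Also added: CDP-star chemiluminescent phosphatase substrate, 30 µM final | Dosing: 20 µM single dose | Times: Enzyme reaction for 30 min at room temperature | Detection: Luminescence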
mIAP act = increases mouse intestinal alkaline phosphatase activity. muIAP, CDP-Star luminescence, 30 min; active compounds read high; 1 = vehicle-only enzyme signal, 0 = enzyme-free wells. AID 2805. activation factor at 10 µM. 330,000 compounds, 0.24% hits;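 active = activation factor of at least 2 at 20 µM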
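System: Mouse IAP enzyme | Also added: CDP-Star substrate | Dosing: Compounds dispensed in DMSO | Schedule: 30 min enzyme-substrate-compound incubation at room temperature | Technique: Chemiluminescence readout | Control set: DMSO-only wells and no-enzyme negative control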
bIAP activator = intestinal alkaline phosphatase (bovine) activation | activation factor at 20 µM | 200,000 compounds, 0.17% hits | purified bovine IAP, CDP-star luminescence, 30 min; active compounds read high; fold of DMSO-control signal, blank-subtracted;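 active = activation factor of 2 or more at 20 µM, a signal rise over negative controls twice the positive control's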
mIAP inh = blocks mouse intestinal alkaline phosphatase; inhibition, % at 10 µM; purified mouse IAP, CDP-Star luminescence, 30 min; 330,000 compounds, 0.2% hits; AID 2806;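 active = inhibition of at least 40% at 10 µM in the primary screen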
hIAP inh = blocks human intestinal alkaline phosphatase | P09923 | purified IAP, CDP-Star luminescence, 30 min | 330,000 compounds, 0.12% hits | inhibition, % at 10 µM;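 active = inhibition reaching a set limit with compound at 10 µM in the primary screen, cut at about 35% in these data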
Target sequence (P09923 whole entry, looked up): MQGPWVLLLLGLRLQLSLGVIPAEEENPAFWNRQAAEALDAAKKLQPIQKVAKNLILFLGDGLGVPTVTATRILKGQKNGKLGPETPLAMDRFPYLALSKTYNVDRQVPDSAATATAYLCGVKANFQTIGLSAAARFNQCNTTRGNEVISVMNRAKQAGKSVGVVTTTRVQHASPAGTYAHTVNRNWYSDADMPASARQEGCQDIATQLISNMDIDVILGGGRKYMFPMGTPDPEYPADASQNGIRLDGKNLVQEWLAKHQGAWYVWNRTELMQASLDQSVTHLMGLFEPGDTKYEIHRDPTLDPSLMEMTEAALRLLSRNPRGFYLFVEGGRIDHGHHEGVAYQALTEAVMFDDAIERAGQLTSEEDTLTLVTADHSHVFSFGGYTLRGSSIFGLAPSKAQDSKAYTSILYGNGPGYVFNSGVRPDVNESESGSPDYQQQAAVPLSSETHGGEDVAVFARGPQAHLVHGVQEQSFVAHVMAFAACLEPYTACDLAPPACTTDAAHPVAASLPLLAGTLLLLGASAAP
hIAP act = increases human intestinal alkaline phosphatase activity | activation factor at 10 µM | P09923 | 330,000 compounds, 0.16% hits | purified human IAP, CDP-Star luminescence, 30 min; active compounds read high; 1 = vehicle-only enzyme, 0 = enzyme-free background | AID 2524;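 active = activation factor of the enzyme at least 2-fold when tested at 20 µM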
hIAP act confirm = human IAP activation confirmation; purified IAP, CDP-Star luminescence, 30 min; active compounds read low; 880 compounds, 10% hits; AID 434926; activation (%Activity, negative = activation), % at 8.3 µM; shares compounds with hIAP act;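 active = at least twofold enzyme activation in any of six single-dose repeats, which the averaged readout prints as negative percent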
Large screens that a line does not name were inactive (follow-up assays come after a bar, where shown); ! = not active in a repeat. In the library only some 0.79% were active in any assay of this set; here they are far more common.

CC(=O)CSc1nc2ccccc2s1	none
COc1cc(CNCc2ccccn2)ccc1OCC(N)=O	none
O=C(Nc1ccc(OC(F)(F)F)cc1)NC1CCC(Oc2ccc(C(=O)O)cc2)CC1 (configuration not stated)	hIAP act 3.8 (no result: bIAP inhibitor, bIAP activator) | hIAP act confirm inactive
Cc1cc(NC(=O)COC(=O)CCS(=O)(=O)c2cc(Cl)ccc2Cl)no1	none (no result: bIAP inhibitor, bIAP activator)
COc1ccc(S(=O)(=O)N(C)C[C@H]2Oc3c(NC(=O)Nc4c(C)noc4C)cccc3C(=O)N([C@H](C)CO)C[C@@H]2C)cc1	none (no result: bIAP inhibitor, bIAP activator)
COC(=O)[C@H](CCSC)NC(=O)Cn1cnc2c(OCc3ccccc3)ncnc21	none (no result: bIAP inhibitor, bIAP activator)
Cc1cc(C)c(C)c(C(=O)CSc2nnc(-c3ccc4[nH]c(C)c(C)c4c3)o2)c1C	none
CCOc1ccc(C2NC(=O)C(C#N)=C(S)N2c2ccc(C)cc2)cc1OC (configuration not stated)	hIAP act 2 | hIAP act confirm inactive
COc1ccc(OCCNC(=O)Nc2cc(F)c(F)cc2Cl)cc1	none
O=C(CSc1ncccn1)Nc1ccccc1	none
O=C(CN1C(=O)NC2(CCCC2)C1=O)OCc1ccc(Cl)cc1Cl	none (no result: bIAP inhibitor, bIAP activator)
O=C1/C(=C\c2cccc(O)c2)SC(=S)N1Cc1ccccc1	none (no result: bIAP inhibitor, bIAP activator)
C[C@H](NC(=O)c1nc[nH]c1C(=O)N1CCc2ccccc2C1)C(=O)OC(C)(C)C	hIAP act 2.7 (no result: bIAP inhibitor, bIAP activator) | hIAP act confirm inactive
COc1cc(/C=C2/SC(=S)N(Cc3ccccc3)C2=O)ccc1O	none (no result: bIAP inhibitor, bIAP activator)
CCOc1ccc(CCNC(=O)Cn2ncn3nc(-c4ccc(OC)cc4)cc3c2=O)cc1OCC	none (no result: bIAP inhibitor, bIAP activator)
NC(=O)c1c(NC(=O)c2ccc(F)cc2)sc2c1CCC2	hIAP inh 37 (no result: bIAP inhibitor, bIAP activator) | hIAP act confirm active
C[C@@H]1O[C@@H](Oc2c(-c3ccc(O)c(O)c3)oc3cc(O)cc(O)c3c2=O)[C@H](O)[C@H](O)[C@H]1O	hIAP inh 36 (no result: bIAP inhibitor, bIAP activator) | hIAP act confirm inactive
CCOc1ccc(C2NC(=O)C(C#N)=C(S)N2c2cccc(C)c2)cc1OC (configuration not stated)	none
S=C(Nc1ccc(Cl)cc1)NC1CC2CCCC(C1)N2C1CC1 (configuration not stated)	mIAP act 2.64
COc1ccc(C[C@H]2CN3C(=NC[C@@H]3Cc3ccccc3)N2C[C@H](C)NC(=O)CCC2CCCCC2)cc1	none (no result: bIAP inhibitor, bIAP activator)
COc1cc(/C=C2\SC(=S)N(NC(=O)c3ccc(O)c(OC)c3)C2=O)ccc1O	hIAP inh 46 (no result: bIAP inhibitor, bIAP activator) | hIAP act confirm inactive
Cc1ccc(S(=O)(=O)N(C)C)cc1NC(=S)NC12CC3CC(CC(C3)C1)C2	none (no result: bIAP inhibitor, mIAP act, mIAP inh, hIAP inh, hIAP act)
CC(=O)Nc1ccc(N/C(N)=N/c2nc(C)cc(C)n2)cc1	none
Cc1ccc(-c2csc(NS(=O)(=O)c3cccc(F)c3)n2)o1	none (no result: bIAP inhibitor, bIAP activator)
O=C(NNC(=O)c1nn(-c2ccc(F)cc2)ccc1=O)Nc1cccc(Cl)c1	hIAP inh 39.9 (no result: bIAP inhibitor, bIAP activator) | hIAP act confirm inactive
CC(C)N1CC(O)=C(c2nc3ccccc3[nH]2)C1=N	bIAP activator 2.2
CN(CC(=O)Nc1cccc(F)c1)C(=O)c1cc(S(=O)(=O)N2CCN(c3ccccc3)CC2)ccc1Cl	none (no result: bIAP inhibitor, bIAP activator)
Cc1ccc(C(=O)NC(C)c2nc3ccccc3n2CC(=O)Nc2c(C)cc(C)cc2C)cc1 (configuration not stated)	mIAP act 2.7, hIAP act 4 (no result: bIAP inhibitor, bIAP activator) | hIAP act confirm inactive
O=C(NCc1ccccn1)C(=O)Nc1nc(-c2ccccc2)cs1	hIAP act 2.17 (no result: bIAP inhibitor, bIAP activator) | hIAP act confirm inactive
CC(=O)N1CCOc2ccc(S(=O)(=O)N3CCCC(C)C3)cc21 (configuration not stated)	hIAP inh 43 (no result: bIAP inhibitor, bIAP activator) | hIAP act confirm inactive
Cc1ccc(SCCNC(=S)Nc2ccccc2)cc1	mIAP act 2.2
C=CCN=C(NC#N)SCCc1ccccc1	none
c1ccc(-c2nc(NCCCN3CCOCC3)c3ccccc3n2)cc1	hIAP act 2.04 | hIAP act confirm inactive
Cc1cc(C)n(C(=O)C23CC4CC(CC(C4)C2)C3)n1	hIAP act 2.36 | hIAP act confirm -125.8
COc1ccc(C2CC(c3ccc(C(F)(F)F)cc3)=NN2c2ccc(S(N)(=O)=O)cc2)cc1 (configuration not stated)	none (no result: bIAP inhibitor, bIAP activator, hIAP inh, hIAP act)
CC(C)[C@@H](N)C(=O)N/N=C/c1ccc2ncccc2c1	none (no result: bIAP inhibitor, bIAP activator)
COc1cc(/C=C2\SC(=S)N(Nc3ccccc3)C2=O)ccc1O	mIAP inh 41, hIAP inh 40 | hIAP act confirm inactive
COc1cc([C@@H]2c3cc4c(cc3[C@@H](O[C@@H]3O[C@@H]5CO[C@@H](C)O[C@H]5[C@H](O)[C@H]3O)[C@H]3COC(=O)[C@H]23)OCO4)cc(OC)c1O	none (no result: bIAP inhibitor, bIAP activator)
CCCC(CCC)C(=O)NCCN1CCOCC1	hIAP inh 39 | hIAP act confirm inactive
COC(=O)c1ccc(NC(=S)NC2CCCCC2C)cc1 (configuration not stated)	mIAP act 2.6
CCc1ccc(NC(=O)CSc2nc3nc(C)cc(C)n3n2)cc1	none (no result: bIAP inhibitor, bIAP activator)
Cc1ccc(SCC(=O)Nc2ccc(N3CCN(C)CC3)c(F)c2)c(C)c1	mIAP inh 42.3
CC(C)(C)OC(=O)NCCCC[C@H](NC(=O)c1[nH]cnc1C(=O)Nc1ccc(CNC(=O)OC(C)(C)C)cc1)C(=O)OC(C)(C)C	hIAP act 2.7 (no result: bIAP inhibitor, bIAP activator) | hIAP act confirm inactive
c1ccc(COc2ccc(Nc3ncnc4nc[nH]c34)cc2)cc1	hIAP act 2.4 | hIAP act confirm inactive
COc1cc(NC(=O)CN(c2ccc(C)cc2)S(=O)(=O)c2c(C)noc2C)cc(OC)c1	none (no result: bIAP inhibitor, bIAP activator)
CC(C)CC(=O)NC(=S)NNC(=O)c1ccc(NC(=O)C2CCCCC2)cc1	hIAP act 2.3 | hIAP act confirm inactive
CCOc1ccc(S(=O)(=O)Nc2ncn[nH]2)cc1	none (no result: bIAP inhibitor, bIAP activator)
Nc1ccccc1-c1nnc(-c2ccc(-c3ccccc3)cc2)o1	hIAP act 2 | hIAP act confirm inactive
COc1cc(C(C)=O)ccc1OCC(O)CNCC(O)c1ccccc1 (configuration not stated)	none (no result: bIAP inhibitor, bIAP activator)
O=c1/c(=C\c2ccc(O)cc2)sc2n1C(c1ccccc1)C(c1ccccc1)=NN=2 (configuration not stated)	hIAP inh 37 | hIAP act confirm inactive
CCOC(=O)C1CCN(CC(O)COc2ccc(C(=O)CC)cc2)CC1 (configuration not stated)	hIAP inh 36 | hIAP act confirm inactive
O=C1/C(=C\c2ccc(O)c(O)c2)SC(=S)N1Cc1ccccc1	hIAP inh 55 (no result: bIAP inhibitor, bIAP activator) | hIAP act confirm inactive
Cn1cccc1C(=O)NC(=O)CSc1nc2ccccc2s1	hIAP act 2.07 | hIAP act confirm inactive
Cc1cc(C(=O)NNC(=O)COc2ccccc2Cl)n[nH]1	hIAP act 3.1 (no result: bIAP inhibitor, bIAP activator) | hIAP act confirm inactive
CC(C)C[C@H](NC(=O)OC(C)(C)C)C(=O)N[C@@H](CO)[C@H](O)[C@@H]1C[C@@H]1C(=O)N1CCCC1	none (no result: bIAP inhibitor, bIAP activator)
CCc1ccc(NC(=O)C2CCN(S(=O)(=O)c3c(C)[nH]c(=O)[nH]c3=O)CC2)cc1	hIAP act 2.5 | hIAP act confirm inactive
CCn1cc(C(=O)NCCCOC)c(=O)c2cc(S(=O)(=O)N3CCCC3)ccc21	hIAP inh 39 (no result: bIAP inhibitor, bIAP activator) | hIAP act confirm inactive
Cc1ccc(NC(=S)NC2CC3CCCC(C2)N3Cc2ccco2)cc1 (configuration not stated)	none
COc1ccccc1/C=C1\S/C(=N/NC(=O)c2cccc(Br)c2)NC1=O	hIAP act 2.5 | hIAP act confirm inactive
Cc1cc(NC(=O)CSc2nnc(-c3ccc([N+](=O)[O-])cc3)o2)no1	hIAP inh 35 (no result: bIAP inhibitor, bIAP activator) | hIAP act confirm inactive
